# Assay outcomes deposited in PubChem BioAssay by several laboratories.
# DAGLB inh = diacylglycerol lipase beta (human) inhibition; Q8NCG7; HEK293T DAGLB membrane lysate, EnzChek fluorogenic substrate; inhibition, % at 5.17 µM; 0.059% of 340,000 active; in the data active = inhibition above about 34%;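 note: 0% = enzyme with vehicle and 100% = wells lacking enzyme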
# TAAR1 ag = agonists of human TAAR1 | AID 624467 | activation, % at 3 µM | 0.99% of 360,000 active | Q96RJ0 | CHO RD-HGA16 TAAR1, Fluo-8 calcium fluorescence; vehicle wells 0%, saturating PEA agonist 100%;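 active = activation above the mean activation of all test compounds in the run plus 3 SD, cut at about 38% in these data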
# Target sequence (Q96RJ0 whole entry, looked up): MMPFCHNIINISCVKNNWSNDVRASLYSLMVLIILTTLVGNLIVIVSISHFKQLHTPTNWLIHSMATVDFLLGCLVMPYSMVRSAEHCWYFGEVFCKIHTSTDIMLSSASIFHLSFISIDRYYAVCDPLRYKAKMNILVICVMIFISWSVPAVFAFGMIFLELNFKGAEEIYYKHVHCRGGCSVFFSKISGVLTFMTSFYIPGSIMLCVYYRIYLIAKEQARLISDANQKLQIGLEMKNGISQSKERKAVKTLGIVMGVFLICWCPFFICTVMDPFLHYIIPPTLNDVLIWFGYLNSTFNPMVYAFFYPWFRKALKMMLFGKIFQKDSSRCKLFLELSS
#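 System: CHO RD-HGA16 cells carrying human TAAR1 plus Gα16; Incubation: 17-24 h seeding, 75 min 37 °C dye, 30 min RT; Measured by: Fluo-8 fluorescence, 5 s baseline then 140 s kinetic read; Control set: DMSO and PEA EC100; Replication: single well for each compound.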
# GPR7 antag = antagonists of human GPR7 (neuropeptides B/W receptor 1). 1.1% of 290,000 active. GPR7-expressing cells, fluorescence antagonist assay. inhibition, % at 4.4 µM. P48145; in the data active = inhibition above about 16%, passing the limit was not always enough;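 note: cells stimulated with the agonist NPW; 0% = agonist with vehicle and 100% = vehicle without agonist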
# Target sequence (P48145 whole entry, looked up): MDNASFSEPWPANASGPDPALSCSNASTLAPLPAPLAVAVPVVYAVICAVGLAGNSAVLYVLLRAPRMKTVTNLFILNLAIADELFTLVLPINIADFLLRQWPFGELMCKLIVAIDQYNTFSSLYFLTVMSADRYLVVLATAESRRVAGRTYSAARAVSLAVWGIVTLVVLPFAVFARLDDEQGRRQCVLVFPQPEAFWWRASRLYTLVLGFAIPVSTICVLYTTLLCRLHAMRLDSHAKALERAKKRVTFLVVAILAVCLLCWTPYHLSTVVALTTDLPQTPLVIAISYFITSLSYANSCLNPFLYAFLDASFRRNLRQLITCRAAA
# MPTP block = blocks calcium-induced mitochondrial swelling | isolated mouse mitochondria, Ca2+ swelling absorbance, 30 min | inhibition, % at 10 µM | 1.4% of 360,000 active | AID 602449;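 active = inhibition of 50% or more, scaled per plate between neutral and stimulator controls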;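 note: 0% = DMSO wells given calcium and 100% = 1 mM EGTA wells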
# TAAR1 antag = human TAAR1 antagonism | inhibition, % at 3 µM | AID 624466 | Q96RJ0 | 1.5% of 360,000 active | CHO RD-HGA16 TAAR1, Fluo-8 calcium fluorescence, antagonist;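 active = inhibition above a per-plate cutoff, the mean inhibition of test compounds on that plate plus 3 SD, cut at about 49% in these data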;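 note: 0% = DMSO plus EC80 beta-PEA response and 100% = DMSO alone without agonist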
#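 Test system – hTAAR1-expressing CHO RD-HGA16 cells, Gα16-coupled · Also added – β-PEA at EC80 concentration, post-compound challenge · Compound – 3 µM, single point · Incubation – dye loading 75 min at 37 °C, then 30 min room temperature · Measured by – Fluo-8 intracellular calcium dye fluorescence, real-time kinetic reads · Benchmarks – vehicle and agonist controls · Replicates – singlicate, one well per test compound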
# TAAR1 ag confirm = human TAAR1 agonism, confirmed. shares compounds with TAAR1 ag. CHO RD-HGA16 TAAR1, Fluo-8 calcium fluorescence; scaled: DMSO 0%, maximal phenethylamine 100%. activation, % at 3 µM. 82% of 2,400 active. AID 651783;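 active = activation above a cutoff set at the run's mean compound activation plus 3 SD, cut at about 39% in these data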
# Ga16 ag counter = nonselective agonist in parental cells, TAAR1 agonist counter-screen; shares compounds with TAAR1 ag; CHO-Ga16 parental, Fluo-8 calcium fluorescence; normalized to maximal ATP response, DMSO zero; activation, % at 3 µM; 50% of 2,400 active;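 active = activation above the run cutoff, the mean activation over all tested wells plus 3 SD, cut at about 12% in these data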;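 note: 0% = DMSO wells and 100% = maximal ATP response on the peak over basal ratio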
# TAAR1 desens = TAAR1 response desensitization, agonist counter-screen. shares compounds with TAAR1 ag. CHO RD-HGA16 hTAAR1, Fluo-8 calcium, beta-PEA response inhibition. inhibition, % at 3 µM. 46% of 2,400 active;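 active = inhibition above the run cutoff, the mean inhibition of all test compounds plus 3 SD, cut at about 49% in these data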;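 note: beta-PEA stimulus applied at its EC80; loss of beta-PEA calcium signal after compound pretreatment read as receptor desensitization; 0% = DMSO with beta-PEA at EC80 and 100% = DMSO alone without agonist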
# Ga16 antag count = counter-screen for TAAR1 agonists: nonselective Ga16 antagonists | shares compounds with TAAR1 ag | CHO-Ga16 ATP-induced calcium, Fluo-8 fluorescence | inhibition, % at 3 µM | 39% of 2,400 active;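 active = inhibition above the plate's mean compound inhibition plus 3 SD, computed per plate, cut at about 22% in these data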;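 note: 0% = EC80 ATP with DMSO and 100% = DMSO wells without ATP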
# * hit, by the source's call; · = no result given. In the library only some 4% were active in any assay of this set; here they are far more common.
SMILES,DAGLB inh,TAAR1 ag,GPR7 antag,MPTP block,TAAR1 antag,TAAR1 ag confirm,Ga16 ag counter,TAAR1 desens,Ga16 antag count
COc1cccc(C(=O)N[C@H](C(=O)N2CCC[C@H]2C(=O)NCCc2ccccc2Cl)c2ccccc2)c1,·,56.3*,·,·,52.2*,91.3*,2.8,83.9*,17.1
Cn1c2ccccc2c(=O)c2c(=O)n(C3CCCCC3)c(-c3cccs3)nc21,6.2,53.5*,-2.1,-0.1,8.2,104.4*,74.7*,60.9*,21.6*
CCc1ccc(N2CN(CCc3ccccc3)CNC2=S)cc1,·,95.1*,-12.1,-1.3,58.8*,82.6*,1.6,68.1*,0.2
CN1Cc2cccc3c2C(Cc2ccccc2S3)C1 (centres undefined),-2.9,59.0*,-5.8,-1.4,-21.7,61.1*,4.6,19.3,5.6
COC(=O)C1(C(=O)OC)c2ccccc2N(S(=O)(=O)c2ccc(C)cc2)C1CC(C)=O (centres undefined),·,0.1,·,3.7,-38.5,·,·,·,·
COc1ccc(-c2cc(-c3cccnc3)c(C#N)c(N)n2)cc1,1.2,46.2*,-13.3,1.9,36.9,28.5,10.2,37.9,21.7*
Cc1ccnc(OC(C(=O)O)C(OCc2ccccc2)(c2ccccc2)c2ccc(C(F)(F)F)cc2)n1 (centres undefined),11.6,-0.6,-5.6,1.5,-27.6,·,·,·,·
Cc1ccc2nc(-c3ccc(C#N)cc3)c(Cc3cccc(Cl)c3)n2c1,·,0.7,·,-1.8,-12.0,·,·,·,·
Cc1nc(-c2ccc(S(=O)(=O)N3CCCCCC3)cc2)cs1,-2.4,6.6,-3.7,0.5,10.8,·,·,·,·
COc1cc2c(c(OC)c1OC)C1(CCCCC1)CC2NS(=O)(=O)C(C)C (centres undefined),·,91.5*,·,·,49.1*,15.4,3.0,2.2,6.3
CCc1nc2c(c(=O)c3ccccc3n2C)c(=O)n1C1CCCCCC1,3.6,65.6*,-3.9,3.1,-2.6,74.0*,55.0*,30.2,12.6
CCCCNC(=O)C(NC(=O)c1ccc2ccccc2c1)C(=O)c1ccccc1 (centres undefined),·,-0.4,·,1.5,-13.1,·,·,·,·
CCc1nc2ccc(C(=O)NCCCN3CCCC3=O)cn2c1N(C)C(=O)Nc1ccccc1OC,·,1.6,·,-2.0,-8.3,·,·,·,·
c1ccc(CCNc2c3c(nc4ncnn24)CCC3)cc1,-2.2,62.2*,-15.2,4.3,9.0,89.8*,6.6,37.8,6.3
Oc1ccc(Cl)cc1CNn1cnnc1,2.1,4.7,-15.6,3.7,-4.7,·,·,·,·
O=C1c2ccc(-c3ccc(F)cc3OCc3ccccc3)cc2S(=O)(=O)c2cccc(C(=O)N3CCCC3)c21,2.0,·,·,-0.1,·,·,·,·,·
Cc1ccc(Oc2ccc(Oc3ccc(C)cc3)nn2)cc1,-17.5,66.2*,-4.9,-1.7,68.5*,4.8,17.4*,11.9,17.5
CCCCOc1ccc(CSCCN)cc1Cl,2.1,76.8*,17.2,1.4,-0.7,64.0*,9.7,30.9,11.3
COc1ccc(S(=O)(=O)N2CCCCC2)cc1NC(=O)CCCOc1ccc(C)cc1,-1.0,1.1,·,0.1,0.9,·,·,·,·
NNC(=S)NCCc1ccccc1,-2.5,·,12.6,0.0,·,·,-0.4,·,4.2
C[C@@H]1CN([C@H](C)CO)C(=O)CCCn2nncc2CO[C@H]1CN(C)C(=O)Nc1ccc2c(c1)OCCO2,·,0.3,·,·,-15.6,·,·,·,·
Cc1ccc(S(=O)(=O)n2ccc(OC(=O)c3cccs3)n2)cc1,11.5,98.7*,8.9,-1.5,19.4,81.4*,45.0*,26.1,20.5
Cc1ccc(-c2nnn(CC(=O)NCCc3ccc4c(c3)OCO4)n2)cc1,-4.0,77.7*,-8.2,1.1,67.3*,47.4*,10.3,22.6,16.0
C[C@@H]1CN(C(=O)OC(C)(C)C)CCN1c1ccc(N2CCS(=O)(=O)CC2)c(C#N)c1,·,11.6,·,·,16.3,·,·,·,·
NC(=O)Nc1ccc(C(=O)OCC(=O)c2c[nH]c3ccccc23)cc1,0.9,47.7*,·,2.5,3.5,59.1*,0.5,14.9,12.9
SMILES,DAGLB inh,TAAR1 ag,GPR7 antag,MPTP block,TAAR1 antag,TAAR1 ag confirm,Ga16 ag counter,TAAR1 desens,Ga16 antag count
Cc1cccc(N2C(=O)C(O)=C(C(=O)c3cccs3)C2c2ccc(C(C)C)cc2)n1 (centres undefined),15.5,69.4*,-12.6,18.4,26.5,79.6*,67.2*,50.7*,33.4*
COc1ccc(NC(=O)COC(=O)c2cccc(S(=O)(=O)N(C)C)c2)cc1,3.0,1.7,1.0,-3.1,15.2,·,·,·,·
Cc1nc2sc(C(c3ccco3)N3CCc4ccccc4C3)c(O)n2n1 (centres undefined),0.1,75.6*,-8.8,0.0,53.9*,95.9*,7.6,70.5*,4.3
O=C(Nc1ccc(S(=O)(=O)N2CCCC2)cc1)c1ccc(OCC2CCCO2)cc1 (centres undefined),-2.3,4.5,8.3,-2.7,4.5,·,·,·,·
O=C(/C=C/c1ccc(O)c(O)c1)NC(=O)c1ccccc1O,3.5,-0.7,0.5,-0.9,-20.5,·,·,·,·
COCC(=O)Nc1ncc(S(=O)(=O)c2ccc([N+](=O)[O-])cc2)s1,1.9,2.4,-5.7,-1.1,7.3,·,·,·,·
CCCOc1ccc(C(=O)NNC(=S)NC(=O)c2ccccc2[N+](=O)[O-])cc1,6.7,78.6*,-1.5,-4.6,26.5,27.6,28.4*,15.6,26.6*
Cc1ccc(S(=O)(=O)n2nc(OC(=O)c3c(F)cccc3Cl)cc2N)cc1,-3.2,59.6*,-11.5,-1.4,7.9,64.7*,26.6*,24.7,18.5
CCCCN(C)C(=O)c1sc(=O)n(Cc2ccc(Cl)c(Cl)c2)c1C,·,-1.8,·,-1.8,9.0,·,·,·,·
Cc1ccc(S(=O)(=O)n2nc(OC(=O)c3ccccc3C)cc2N)cc1,-0.9,47.7*,-12.3,-0.8,13.5,53.3*,32.5*,14.1,22.7*
COc1cccc(NC(=O)CCc2nc(-c3ccccc3F)no2)c1,-3.5,7.4,-1.4,-0.1,5.1,·,·,·,·
Cc1ccc(C)c(NC(=O)C(Sc2ncnc3ccccc23)c2ccccc2)c1 (centres undefined),0.0,·,-0.8,3.7,·,·,·,·,·
CCOC(=O)NCc1ccc(CNC(=O)OCC)cc1,2.4,13.3,-1.8,-2.7,3.3,·,·,·,·
c1ccc2c(Cn3ccnc3)c[nH]c2c1,-0.9,54.2*,-5.5,-0.5,12.9,71.0*,4.1,35.9,6.7
CC(O)(c1ccc(F)c(F)c1)c1nc(-c2cc(F)cc(F)c2)cs1 (centres undefined),·,-0.4,·,3.9,-11.8,·,·,·,·
